Experiment [1] concerns the target T1, Ephrin type-B receptor 4 (Homo sapiens, UniProt P54760).
T1 sequence (P54760 whole entry): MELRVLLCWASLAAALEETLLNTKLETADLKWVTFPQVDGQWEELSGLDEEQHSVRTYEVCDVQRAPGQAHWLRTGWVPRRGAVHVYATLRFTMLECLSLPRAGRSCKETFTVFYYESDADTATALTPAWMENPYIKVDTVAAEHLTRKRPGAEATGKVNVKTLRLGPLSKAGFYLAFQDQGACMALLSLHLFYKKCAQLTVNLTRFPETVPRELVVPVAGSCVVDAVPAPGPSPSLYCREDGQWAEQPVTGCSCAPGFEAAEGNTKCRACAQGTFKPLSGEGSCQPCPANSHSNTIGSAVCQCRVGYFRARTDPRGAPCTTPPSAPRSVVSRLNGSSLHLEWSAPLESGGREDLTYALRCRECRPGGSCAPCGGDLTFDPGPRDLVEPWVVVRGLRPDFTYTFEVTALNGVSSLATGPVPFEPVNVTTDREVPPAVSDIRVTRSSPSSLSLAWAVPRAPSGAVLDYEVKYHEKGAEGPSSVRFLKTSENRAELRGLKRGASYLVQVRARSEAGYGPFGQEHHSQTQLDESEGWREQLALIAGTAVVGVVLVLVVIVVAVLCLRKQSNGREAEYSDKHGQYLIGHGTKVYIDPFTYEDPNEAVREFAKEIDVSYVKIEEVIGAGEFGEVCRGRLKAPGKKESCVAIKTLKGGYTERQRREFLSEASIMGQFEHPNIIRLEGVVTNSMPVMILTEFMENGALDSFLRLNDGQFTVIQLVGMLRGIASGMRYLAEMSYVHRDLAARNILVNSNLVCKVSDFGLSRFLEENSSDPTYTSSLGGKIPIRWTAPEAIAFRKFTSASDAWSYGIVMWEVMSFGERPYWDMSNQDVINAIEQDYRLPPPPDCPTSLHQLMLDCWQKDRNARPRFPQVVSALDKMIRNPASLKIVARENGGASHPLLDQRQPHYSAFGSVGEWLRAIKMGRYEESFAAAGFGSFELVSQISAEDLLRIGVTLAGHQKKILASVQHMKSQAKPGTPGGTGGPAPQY
Put plainly: Inhibition of EphB4 by [gamma33-P]ATP based assay.

In experiment [2] the target is T1, Ephrin type-B receptor 4. Put plainly: Inhibition of EphB4 assessed as blockade of synthetic substrate phosphorylation by FRET assay.
The target of experiment [3] is T2, Ephrin type-B receptor 4 (Homo sapiens) (UniProt P54760).
T2 sequence (whole entry): T1 sequence (P54760 whole entry)
Put plainly: Inhibition of EphB4 assessed as blockade of synthetic substrate phosphorylation at 10 uM by FRET assay. Further details: scale not given: the % may be the effect or the level left. In outline: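 Z'-LYTE FRET kinase assay with Tyr 1 peptide substrate. Final EphB4 25 ng/μL, ATP 125 μM (near Km), 30 °C for 2 h. Excitation 400 nm, emission at 445 and 520 nm, read as fluorescence progress curves. Inhibition of substrate phosphorylation was measured.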

As a reminder, the IC50 is the concentration at which inhibition is half-maximal.

`Cn1c(=O)[nH]c(=O)c2c1nc1n(CCCCO)c(-c3ccccc3)cn21`: at Ephrin type-B receptor 4 [1], it took 5680 nM to reach half-maximal inhibition (IC50).

Regarding `COc1ccccc1-n1c(-c2ccc3c(c2)OCO3)cn2c3c(=O)[nH]c(=O)n(C)c3nc12`, on Ephrin type-B receptor 4 [2], the half-maximal inhibitory concentration (IC50) is > 20000 nM.

In the case of `CCCCn1c(-c2cccc(O)c2)cn2c3c(=O)[nH]c(=O)n(C)c3nc12`, the IC50 at Ephrin type-B receptor 4 [2] was determined as 691 nM.

Consider `CCCCn1c(-c2ccc(C)cc2)cn2c3c(=O)[nH]c(=O)n(C)c3nc12`, for which the Activity in experiment [3] stood at 38%.

Consider `COc1ccccc1-n1c(-c2ccc(C(=O)O)cc2)cn2c3c(=O)[nH]c(=O)n(C)c3nc12`, for which, on Ephrin type-B receptor 4 [2], the IC50 is > 20000 nM.

On to `CCCCn1c(-c2ccc(OC)cc2)cn2c3c(=O)[nH]c(=O)n(C)c3nc12`, for which the half-inhibitory concentration (IC50) at Ephrin type-B receptor 4 [2] was > 10000 nM.

For `COc1ccccc1-n1c(-c2cccc(O)c2C)cn2c3c(=O)[nH]c(=O)n(C)c3nc12`, the IC50 on Ephrin type-B receptor 4 [2] came to 1200 nM.

For the compound `CCCCn1c(-c2ccccc2OC)cn2c3c(=O)[nH]c(=O)n(C)c3nc12`, the half-inhibitory concentration (IC50) on Ephrin type-B receptor 4 [2] is > 10000 nM.

For the compound `COc1ccccc1-n1c(-c2cccc(O)c2)cn2c3c(=O)[nH]c(=O)n(C)c3nc12`, the values for the half-maximal inhibitory concentration (IC50) on Ephrin type-B receptor 4 [2] and against Ephrin type-B receptor 4 [1] were 368 nM and 213 nM, respectively.

In the case of `COc1ccccc1-n1c(-c2ccc(F)cc2)cn2c3c(=O)[nH]c(=O)[nH]c3nc12`, the IC50 on Ephrin type-B receptor 4 [2] was 5400 nM.

Take `COc1ccccc1-n1c(-c2ccc(O)cc2C)cn2c3c(=O)[nH]c(=O)n(C)c3nc12`: the 50% inhibitory concentration (IC50) at Ephrin type-B receptor 4 [2] is 236 nM.

With `COc1ccccc1-n1c(-c2ccccc2O)cn2c3c(=O)[nH]c(=O)n(C)c3nc12`, the Activity in experiment [3] turned out to be 64%.

For `COc1ccccc1-n1c(-c2ccccc2)cn2c3c(=O)[nH]c(=O)n(Cc4ccccc4)c3nc12`, the 50% inhibitory concentration (IC50) on Ephrin type-B receptor 4 [2] is > 10000 nM.

Take `COc1ccccc1-n1c(-c2ccc(F)cc2)cn2c3c(=O)[nH]c(=O)n(Cc4ccccc4)c3nc12`: on Ephrin type-B receptor 4 [2], the IC50 was > 10000 nM.

As for `CCCCn1c(-c2ccc(O)cc2)cn2c3c(=O)[nH]c(=O)n(C)c3nc12`, the concentration for half-maximal inhibition (IC50) at Ephrin type-B receptor 4 [2] is 558 nM.

`Cn1c(=O)[nH]c(=O)c2c1nc1n(CCCCO)c(-c3ccc4c(c3)OCO4)cn21`: the Activity in experiment [3] amounted to 42%.

For the compound `COc1ccccc1-n1c(-c2cccc(C)c2)cn2c3c(=O)[nH]c(=O)n(C)c3nc12`, the half-maximal inhibitory concentration (IC50) on Ephrin type-B receptor 4 [2] was > 10000 nM.

Turning to `COc1ccccc1-n1c(-c2ccc(O)cc2)cn2c3c(=O)[nH]c(=O)n(C)c3nc12`, the Activity in experiment [3] amounted to 59%.

`COc1ccccc1-n1c(-c2cccc3c2OCO3)cn2c3c(=O)[nH]c(=O)n(C)c3nc12`: the Activity in experiment [3] worked out at 30%.

Take `COc1ccccc1-n1c(-c2ccc(C#N)cc2)cn2c3c(=O)[nH]c(=O)n(C)c3nc12`: the IC50 on Ephrin type-B receptor 4 [2] is > 20000 nM.

Take `CCCCn1c(-c2cccc(OC)c2)cn2c3c(=O)[nH]c(=O)n(C)c3nc12`: the Activity in experiment [3] was found to be 36%.

On to `CCCCn1c(-c2ccccc2O)cn2c3c(=O)[nH]c(=O)n(C)c3nc12`, for which the half-inhibitory concentration (IC50) at Ephrin type-B receptor 4 [2] was found to be 1600 nM.

Regarding `COc1ccccc1-n1c(-c2ccc([N+](=O)[O-])cc2)cn2c3c(=O)[nH]c(=O)n(C)c3nc12`, the IC50 at Ephrin type-B receptor 4 [2] was > 20000 nM.

`CCCCn1c(-c2cccc(C)c2)cn2c3c(=O)[nH]c(=O)n(C)c3nc12`: in experiment [3], the Activity is 37%.

The record behind these values is ChEMBL document CHEMBL1154183, “Structure-based optimization of potent and selective inhibitors of the tyrosine kinase erythropoietin producing human hepatocellular carcinoma receptor B4 (EphB4)” (J Med Chem, 2009).
